Laboratory results taken from ChEMBL document CHEMBL4376874, “Discovery of Potent and Selective Epidermal Growth Factor Receptor (EGFR) Bifunctional Small-Molecule Degraders” (J Med Chem, 2020).
Active and inactive are the calls of the source. The calls are words filed in the database; no cut-off is given here.

Assays:
[1] = target: Epidermal growth factor receptor (Homo sapiens, UniProt P00533); assay: Induction of wild-type EGFR degradation in human OVCAR8 cells at up to 10 uM treated 8 hrs post serum starvation measured after 16 hrs by Western blot analysis; type: cell-based
[2] = system: Protein cereblon/Epidermal growth factor receptor (Homo sapiens), P00533+Q96SW2 [L858R]; assay: Protac activity at CRBN/EGFR L858R mutant in human H3255 cells assessed as induction of EGFR degradation at 100 nM treated 8 hrs post serum starvation by Western blot analysis; type: cell-based; details: TDE = time-dependent effect
Method in brief: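 After 8 h serum starvation, cells got 100 nM degrader and were collected at serial time points for Western blot of EGFR and downstream signaling.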

[3] = system: Protein cereblon/Epidermal growth factor receptor (Homo sapiens), P00533+Q96SW2 [UNDEFINED MUTATION]; assay: Protac activity at CRBN/EGFR exon 19 deletion mutant in human HCC827 cells assessed as induction of EGFR degradation at 10 uM treated 8 hrs post serum starvation measured after 16 hrs by Western blot analysis relative to control; type: cell-based
Method in brief: (§1)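 Cultured to 80% confluence in RPMI/1640 with 20% FBS at 37 °C and 5% CO2, then switched to serum-free medium for 8 h. Degraders were added over a concentration range up to 10 μM for 16 h, with gefitinib at 1 μM as reference. Lysates in Laemmli buffer were immunoblotted for EGFR, p-EGFR and p-AKT. DC50 came from band quantification by nonlinear regression (variable slope).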

[4] = system: Protein cereblon/Epidermal growth factor receptor (Homo sapiens), P00533+Q96SW2 [L858R]; assay: Protac activity at CRBN/EGFR L858R mutant in human H3255 cells assessed as induction of EGFR degradation treated 8 hrs post serum starvation measured after 16 hrs by Western blot analysis; type: cell-based
[5] = system: Protein cereblon/Epidermal growth factor receptor (Homo sapiens), P00533+Q96SW2 [L858R]; assay: Protac activity at CRBN/EGFR L858R mutant in human H3255 cells assessed as reduction in AKT phosphorylation up to 10 uM treated 8 hrs post serum starvation measured after 16 hrs by Western blot analysis; type: cell-based; method in brief: as §1
NCI-H3255 [6] = assay: Antiproliferative activity against human H3255 cells measured after 3 days by CCK8 assay; type: functional, cell-based
Method in brief: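 H3255 cells seeded 4000/well the night before, then exposed to serial dilutions for 3 days. Growth read by Cell Counting Kit-8; three independent experiments. IC50 from nonlinear regression (log inhibitor vs response, variable slope).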

[7] = system: Protein cereblon/Epidermal growth factor receptor (Homo sapiens), P00533+Q96SW2 [L858R]; assay: Protac activity at CRBN/EGFR L858R mutant in human H3255 cells assessed as induction of EGFR degradation at 100 nM measured after 8 hrs in presence of EGFR inhibitor gefitinib by Western blot analysis; type: cell-based
HCC827 = assay: Effect on AKT level in human HCC827 cells up to 10 uM treated 8 hrs post serum starvation measured after 16 hrs by Western blot analysis; type: ADME, cell-based; details: hcc827, 16 h
[8] = system: Protein cereblon/Epidermal growth factor receptor (Homo sapiens), P00533+Q96SW2 [UNDEFINED MUTATION]; assay: Reversible protac activity at CRBN/EGFR exon 19 deletion mutant in human HCC827 cells assessed as recovery of AKT phosphorylation at 100 nM preincubated for 12 hrs followed by compound washout and measured after 48 hrs by Western blot analysis
NCI-H3255 [9] = assay: Effect on AKT level in human H3255 cells up to 10 uM treated 8 hrs post serum starvation measured after 16 hrs by Western blot analysis; type: ADME, cell-based; details: nci-h3255, 16 h

Sequence of Protein cereblon/Epidermal growth factor receptor (Homo sapiens), P00533+Q96SW2 [UNDEFINED MUTATION] (P00533 whole entry, looked up, stated change not applied): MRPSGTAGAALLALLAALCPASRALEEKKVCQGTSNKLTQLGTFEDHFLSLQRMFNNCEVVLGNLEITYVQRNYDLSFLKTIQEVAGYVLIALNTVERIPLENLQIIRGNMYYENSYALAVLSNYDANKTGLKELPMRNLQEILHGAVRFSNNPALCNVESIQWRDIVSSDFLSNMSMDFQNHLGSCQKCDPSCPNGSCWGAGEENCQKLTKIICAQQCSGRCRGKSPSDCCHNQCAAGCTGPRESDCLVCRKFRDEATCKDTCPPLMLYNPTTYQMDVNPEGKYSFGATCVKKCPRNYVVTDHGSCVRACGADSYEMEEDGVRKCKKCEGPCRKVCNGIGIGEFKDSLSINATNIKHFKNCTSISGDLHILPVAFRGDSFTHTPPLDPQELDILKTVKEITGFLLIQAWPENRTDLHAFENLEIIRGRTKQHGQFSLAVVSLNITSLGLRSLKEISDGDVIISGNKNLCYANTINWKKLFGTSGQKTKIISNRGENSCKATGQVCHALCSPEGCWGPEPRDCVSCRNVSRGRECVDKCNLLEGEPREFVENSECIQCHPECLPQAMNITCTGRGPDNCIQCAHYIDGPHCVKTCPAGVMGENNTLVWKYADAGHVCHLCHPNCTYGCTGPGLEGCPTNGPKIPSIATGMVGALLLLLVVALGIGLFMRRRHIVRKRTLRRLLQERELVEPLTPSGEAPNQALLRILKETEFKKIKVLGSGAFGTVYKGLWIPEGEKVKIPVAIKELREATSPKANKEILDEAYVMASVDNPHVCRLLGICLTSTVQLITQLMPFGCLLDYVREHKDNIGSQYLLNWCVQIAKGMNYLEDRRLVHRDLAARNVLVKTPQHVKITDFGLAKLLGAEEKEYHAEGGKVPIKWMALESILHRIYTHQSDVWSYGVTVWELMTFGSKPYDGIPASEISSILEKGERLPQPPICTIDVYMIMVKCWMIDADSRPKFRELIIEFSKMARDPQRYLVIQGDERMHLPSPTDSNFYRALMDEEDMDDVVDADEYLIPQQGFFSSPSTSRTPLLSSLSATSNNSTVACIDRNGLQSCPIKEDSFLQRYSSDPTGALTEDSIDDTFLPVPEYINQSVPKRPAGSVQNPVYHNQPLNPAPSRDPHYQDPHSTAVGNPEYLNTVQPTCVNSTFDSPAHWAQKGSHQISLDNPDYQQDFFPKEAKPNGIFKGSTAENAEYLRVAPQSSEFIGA
Sequence of Protein cereblon/Epidermal growth factor receptor (Homo sapiens), P00533+Q96SW2 [UNDEFINED MUTATION] (Q96SW2 whole entry, looked up, stated change not applied): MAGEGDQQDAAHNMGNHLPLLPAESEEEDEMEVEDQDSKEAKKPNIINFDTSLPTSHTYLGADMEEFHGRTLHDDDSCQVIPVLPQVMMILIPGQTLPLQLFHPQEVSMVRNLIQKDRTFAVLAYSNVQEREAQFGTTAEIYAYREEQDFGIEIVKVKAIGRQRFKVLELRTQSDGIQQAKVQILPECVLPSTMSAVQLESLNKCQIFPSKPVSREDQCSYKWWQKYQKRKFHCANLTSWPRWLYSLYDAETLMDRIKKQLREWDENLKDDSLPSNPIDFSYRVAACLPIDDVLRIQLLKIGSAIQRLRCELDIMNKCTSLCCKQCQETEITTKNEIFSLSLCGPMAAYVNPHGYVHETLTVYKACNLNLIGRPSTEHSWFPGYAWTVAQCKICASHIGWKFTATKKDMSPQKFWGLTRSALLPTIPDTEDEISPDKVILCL
Sequence of Epidermal growth factor receptor (P00533 whole entry): as the sequence (P00533 whole entry, looked up, stated change not applied) above

Which Activity [1] does the source give for `COc1cc2ncnc(Nc3ccc(F)c(Cl)c3)c2cc1OCCCN1CCN(CCC(=O)NCCCCCCCCOc2cccc3c2C(=O)N(C2CCC(=O)NC2=O)C3=O)CC1` (stereo not given) here?
Its Activity is “Not Active”.

And the Activity [2]?
Its Activity is “Tde”.

What about the Activity [3] of the same compound?
The Activity was “inactive”.

And the Activity [4]?
Its Activity is “Dose-dependent effect”.

And the Activity [5]?
Its Activity is “Active”.

And the Activity (NCI-H3255 [6])?
The Activity was “Active”.

And the Activity [7]?
The Activity was “inactive”.

And the Activity (HCC827)?
The Activity was “Non-Toxic”.

What about the Activity [8] of the same compound?
The Activity was “Active”.

And the Activity (NCI-H3255 [9])?
Its Activity is “Non-Toxic”.
